# Source: PubChem
# MMP-13 inhibitor – inhibitors of human MMP13. 65,000 tested, 0.07% active. inhibition, % at 4 µM. P45452. MMP-13 fTHP FRET cleavage, Mca fluorescence;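 active = inhibition above the mean of compound-free control plate wells plus 3 SD, cut at about 14% in these data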;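 also: 0% = DMSO wells and 100% = wells with reference MMP-13 inhibitor after basal subtraction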
# E coli WT exp – growth inhibitors of E. coli BW25113 wild type; AID 710; growth inhibition, % at 100 µM; OD600 absorbance; 98,000 tested, 0.15% active;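 active = growth inhibition above about 50% at one test dose, limit read from the data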;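 also: growth measured after 20 h incubation at 37 °C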
# HePTP inhibitor – inhibitors of human HePTP phosphatase; 110,000 tested, 0.64% active; recombinant HePTP phosphatase activity, OD absorbance; inhibition, % at 20 µM; P35236; in the data active = inhibition above about 50%;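 also: plate controls were vehicle for no effect and reference inhibitor for full effect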
# Ecoli tolC – growth inhibitors of E. coli BW25113 tolC mutant | OD615 | growth inhibition, % at 10 µM (by protocol) | 65,000 tested, 2.2% active | AID 573;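 active = growth inhibition at or above a cutoff equal to the mean over every tested compound plus 3 SD, cut at about 60% in these data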;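 also: growth measured after 20 h incubation at 37 °C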
#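 Signal: optical density read at 615 nm; Assay system: E. coli ΔtolC::kan strain BW25113; Times: 20 h incubation with compound, 37 °C; Dosing: 10 µM final, single dose.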
# Cdc25B block – human M-phase inducer phosphatase 2 inhibition | recombinant Cdc25B, OMFP fluorescence Ex485/Em525 | inhibition, %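 (compounds tested at 10 µM final in the well)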 | 65,000 tested, 0.1% active | AID 368; in the data active = inhibition above about 50%
# Target sequence (P30305 whole entry, looked up): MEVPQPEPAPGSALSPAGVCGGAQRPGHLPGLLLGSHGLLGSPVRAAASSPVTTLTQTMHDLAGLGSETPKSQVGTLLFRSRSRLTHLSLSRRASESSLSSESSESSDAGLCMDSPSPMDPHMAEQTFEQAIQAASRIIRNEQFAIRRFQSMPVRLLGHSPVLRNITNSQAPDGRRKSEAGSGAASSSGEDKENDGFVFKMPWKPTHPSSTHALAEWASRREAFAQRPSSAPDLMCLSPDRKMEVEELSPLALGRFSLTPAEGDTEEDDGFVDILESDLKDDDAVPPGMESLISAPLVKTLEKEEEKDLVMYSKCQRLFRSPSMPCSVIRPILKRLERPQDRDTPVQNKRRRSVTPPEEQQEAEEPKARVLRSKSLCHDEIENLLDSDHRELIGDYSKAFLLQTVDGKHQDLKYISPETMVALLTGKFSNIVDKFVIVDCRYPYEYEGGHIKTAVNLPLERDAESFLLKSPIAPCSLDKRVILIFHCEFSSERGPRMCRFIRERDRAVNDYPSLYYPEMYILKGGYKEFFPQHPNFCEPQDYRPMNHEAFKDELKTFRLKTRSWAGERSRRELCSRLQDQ
# DUSP1 inh – inhibitors of human MKP-1 phosphatase; P28562; recombinant MKP-1, OMFP hydrolysis fluorescence; inhibition, %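 (compounds tested at a single concentration somewhere between 10 and 100 µM)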; 65,000 tested, 0.15% active; AID 374;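 active = inhibition above about 50%, limit read from the data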;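 also: 0% = DMSO max control wells and 100% = wells with enzyme stopped by NaOH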
# * = called active by the depositor; · = no result given. Shown is part of a subset that was picked to be rich in hits.
SMILES,MMP-13 inhibitor,E coli WT exp,HePTP inhibitor,Ecoli tolC,Cdc25B block,DUSP1 inh
CCOc1ccc(NC(=O)c2cc(OCC)c(OCC)c(OCC)c2)c([N+](=O)[O-])c1,·,·,54*,·,·,·
COc1ccc(S(=O)(=O)N(C)Cc2ccccc2)cc1Br,·,·,-4,·,·,·
CCN1c2cccc3cccc(c23)S1(=O)=O,·,-2,·,·,·,·
CCn1c(=O)c(C(=O)Nn2c(C)nc3ccccc3c2=O)c(O)c2ccccc21,-2,3,3,91*,4,-29
CN1C(=O)/C(=C/c2ccc(C(=O)O)cc2)SC1=S,·,·,4,·,·,·
O=C1c2[nH]nc(-c3ccccc3O)c2C(c2ccccc2F)N1Cc1ccco1 (centres undefined),-1,6,5,100*,4,8
CCOc1ccc(NS(=O)(=O)c2ccc(SC)cc2)cc1,7,-9,1,73*,-15,6
CC1=CC(C)(C)N(C(=O)c2ccc(F)cc2)c2cc3c(cc21)OCO3,0,-3,0,87*,0,7
Cc1c(-c2ccccc2)[n+](=O)c2c(n1[O-])CCCCC2,·,·,-5,·,·,·
Cc1cc2c3c(c1)C1C=CCC1C(c1cccc([N+](=O)[O-])c1)N3CC1CC=CC21 (centres undefined),·,·,-14,·,·,·
CCOC(=O)C1(N(CC)CC)Sc2cc(C)ccc2NC1=O (centres undefined),5,6,4,72*,-10,7
CC(C)(C)C(=O)Nc1cccc(C(=O)Nc2c[nH]c(=O)[nH]c2=O)c1,·,·,5,·,·,·
COc1cc(Br)c(/C=C2\C(=O)N(c3cccc(C(=O)O)c3)N=C2C)cc1OC,·,·,77*,·,·,·
Cc1ccccc1NC(=O)C(=O)NCc1ccc(F)cc1,·,·,-2,·,·,·
O=C(N/N=C/c1ccc([N+](=O)[O-])o1)c1ccc(O)cc1,·,·,102*,·,·,·
O=C1/C(=C/c2ccncc2)SC(=S)N1C1CCS(=O)(=O)C1 (centres undefined),·,54*,·,·,·,·
O=C(O)CCCCCCCCCCN1C(=O)/C(=C/c2cccc(Br)c2)SC1=S,·,·,102*,·,·,·
COc1ccc(CCN2C(=O)c3[nH]nc(-c4ccccc4O)c3C2c2ccccc2)cc1OC (centres undefined),-5,-5,1,-7,3,-5
O=C(CN1CCOCC1)Nc1nc(-c2ccc3c(c2)CCN3S(=O)(=O)c2ccccc2)cs1,2,-10,-19,8,-8,-3
Cc1nc(N)sc1-c1csc(Nc2ccccn2)n1,12,13,-5,-6,5,7
COC(=O)c1c2nc3ccccc3sc-2cc(=O)c1N,·,·,68*,·,·,·
Cc1cccc(Cn2c(=O)n(CCCC(=O)NCc3ccco3)c(=O)c3ccccc32)c1,-5,·,0,20,-11,9
Cc1ccc(-c2nnn(CC(=O)N(Cc3cccs3)C(C(=O)NC(C)(C)C)c3ccc(C)o3)n2)o1 (centres undefined),3,-10,7,-28,-10,-3
COc1ccc2nc(SCC(=O)N(C)C3CCCCC3)c(C#N)cc2c1,-11,-9,6,63*,0,7
CC(C)C(c1nnnn1C1CCCC1)N1c2ccccc2CC1C (centres undefined),2,5,-3,74*,-15,8
SMILES,MMP-13 inhibitor,E coli WT exp,HePTP inhibitor,Ecoli tolC,Cdc25B block,DUSP1 inh
Cc1ccc(-c2nnn(CC(=O)N(c3cccc(F)c3)C(C(=O)NC3CCCC3)c3ccco3)n2)o1 (centres undefined),2,1,5,-19,7,26
O=C(NC1CCCCCC1)c1cc(-c2ccco2)nc2ccccc12,·,·,98*,·,·,·
OCc1nc2ccccc2n1CCCOc1ccc(Br)cc1,5,9,-3,67*,-11,12
COc1ccc(/C=N/NC(=O)C(=O)NCc2ccccn2)cc1,·,·,5,·,·,·
COc1ccccc1N1C(=O)S/C(=C\c2ccccc2Cl)C1=O,·,·,7,·,·,·
O=C(O)CCCN1C(=O)/C(=C/c2cccc(Br)c2)SC1=S,·,·,-4,·,·,·
CC1=C(C(=O)OCC(C)C)C(c2cc3c(cc2Br)OCO3)NC(=O)N1C (centres undefined),2,6,8,66*,-5,13
CCCCOC(=O)c1cccc(NC(=O)c2ccccc2Br)c1,·,·,-4,·,·,·
CC(C)(C)c1cc(CCC(=O)NNC(=O)c2ccccc2)cc(C(C)(C)C)c1O,·,·,56*,·,·,·
COc1ccc(N2CCN(C(=O)CCCn3c(=S)[nH]c4cc5c(cc4c3=O)OCO5)CC2)cc1,-3,-8,8,-7,-8,6
CCN(C(=O)c1ccc(C(C)(C)C)cc1)c1nnc(Cn2nnc3ccccc32)s1,-2,-10,10,62*,-13,11
Cc1ccc(N2CCN(/N=C\c3ccccn3)CC2)cc1,·,·,-4,·,·,·
CC1=C(C(=O)OC2CCCCCCC2)C(c2cccc(O)c2)NC(=O)N1 (centres undefined),2,14,-5,65*,-14,8
Cc1nc2ccccc2n1S(=O)(=O)c1ccc(S(=O)(=O)N2CCCCCC2)cc1,-2,3,4,-23,-10,1
CCCCOC(=O)c1ccc(NC(=S)NC(NC(C)=O)C(Cl)(Cl)Cl)cc1 (centres undefined),·,·,7,·,·,·
COC(=O)c1c(NC(=O)CSc2nnnn2-c2ccccc2)sc2c1CCC(C)C2 (centres undefined),-1,-13,2,2,2,0
CCCCCOC(=O)c1ccc(NC(=O)c2ccco2)cc1,5,-2,0,99*,-4,19
Cc1cc(C)cc(N2C(=O)C3C(c4ccccc4Cl)OC4(C(=O)c5ccccc5C4=O)C3C2=O)c1 (centres undefined),·,·,-12,·,·,·
COc1ccc(-c2csc(N(CC3CCCO3)C(=O)c3ccco3)n2)cc1 (centres undefined),6,5,5,61*,2,-6
CC(C)c1nnc(NC(=O)c2c(O)c3cccc4c3n(c2=O)CC4)s1,5,·,-11,100*,-13,2
CCOc1cc(-c2c(C#N)c(=O)[nH]c3c2c(C)nn3-c2ccc(F)cc2)ccc1O,-10,1,-8,97*,14,12
COc1ccccc1-c1cc(C(=O)NC(C)c2ccccc2)no1 (centres undefined),-1,-28,4,72*,-1,6
O=C(NC(NC(=O)c1ccco1)c1ccc(Br)cc1)c1ccco1,·,·,104*,·,·,·
CC1(C)CC(=O)C=C(NCCN2CCN(C(=O)Nc3ccc(Cl)c(Cl)c3)CC2)C1,-10,14,8,61*,-8,11
COCCOC(=O)c1[nH]c2c(c1C)C(=O)C(C(=O)OC)C(C)C2 (centres undefined),1,2,-5,-11,1,6
SMILES,MMP-13 inhibitor,E coli WT exp,HePTP inhibitor,Ecoli tolC,Cdc25B block,DUSP1 inh
COc1ccc2nc(SCC(=O)N3CCCCCC3)c(C#N)cc2c1,-10,-8,5,26,-6,-11
COc1cc(C2C3=C(CCCC3=O)OC3=C2C(=O)CCC3)cc(OC)c1OC,·,·,3,·,·,·
CCOC(=O)CSCc1nc2c(c(=O)[nH]1)C1(CCCC1)Cc1ccccc1-2,·,·,8,·,·,·
Cn1c(=O)n(CCCOc2ccc(Br)cc2)c2ccccc21,4,-4,2,100*,-12,3
CN(C)CCN1C(=O)C(=O)/C(=C(/O)c2ccccc2)C1c1ccc(N(C)C)cc1 (centres undefined),·,·,1,·,·,·
Cn1nc(-c2ccc(N3CCOCC3)c(NC(=O)COc3ccccc3)c2)c2ccccc2c1=O,2,·,-6,65*,-4,14
COc1cccc(NC(=O)/C(=C/c2ccccc2)NC(C)=O)c1,·,·,-14,·,·,·
Cc1ccc2oc(-c3ccc(NC(=O)c4ccc(Br)o4)cc3)nc2c1,·,·,1,·,·,·
O=C(CN(c1cccc(Cl)c1)S(=O)(=O)c1ccccc1)N/N=C/c1cccnc1,·,·,7,·,·,·
